According to ChEMBL document CHEMBL1671763, “Nasal carriage of methicillin-resistant and methicillin-sensitive strains of Staphylococcus sciuri in the Indonesian population” (2010):

What was measured:
Assay type in all cases: functional
Mammaliicoccus sciuri [1] = test: Antimicrobial activity against mecA-deficient Staphylococcus sciuri assessed as resistant isolates
Procedure, shortened: (§1)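 Nasal S. sciuri isolates from the Indonesian population, grouped by presence of the S. aureus mecA and S. sciuri mecA genes. Susceptibility to the additional antibiotics was tested on the automated Vitek 2 system (AST-P549 card), and the number of resistant isolates in each group was counted.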

Mammaliicoccus sciuri [2] = test: Antimicrobial activity against mecA-deficient Staphylococcus sciuri harboring staphylococcus aureus mecA gene assessed as resistant isolates; procedure, shortened: as §1
Mammaliicoccus sciuri [3] = test: Antimicrobial activity against mecA-positive Staphylococcus sciuri harboring staphylococcus aureus mecA gene assessed as resistant isolates; procedure, shortened: as §1
Mammaliicoccus sciuri [4] = test: Antimicrobial activity against mecA-positive Staphylococcus sciuri assessed as resistant isolates; procedure, shortened: as §1

| Compound | Activity (Mammaliicoccus sciuri [1]) [%] | Activity (Mammaliicoccus sciuri [2]) [%] | Activity (Mammaliicoccus sciuri [3]) [%] | Activity (Mammaliicoccus sciuri [4]) [%] |
| --- | --- | --- | --- | --- |
| CC[C@H]1OC(=O)[C@H](C)[C@@H](O[C@H]2C[C@@](C)(OC)[C@@H](O)[C@H](C)O2)[C@H](C)[C@@H](O[C@@H]2O[C@H](C)C[C@H](N(C)C)[C@H]2O)[C@](C)(O)C[C@@H](C)C(=O)[C@H](C)[C@@H](O)[C@]1(C)O [ERYTHROMYCIN] | 0 | 33.3 | 23.1 | 0 |
| GENTAMICIN | 0 | 55.5 | 38.5 | 0 |
| CC(=O)O[C@H]1C[C@@]2(C)[C@@H](C[C@@H](O)[C@H]3[C@@]4(C)CC[C@@H](O)[C@@H](C)[C@@H]4CC[C@@]32C)/C1=C(\CCC=C(C)C)C(=O)O [FUSIDIC ACID] | 55.6 | 44.4 | 69.2 | 60 |
| CO[C@H]1/C=C/O[C@@]2(C)Oc3c(C)c(O)c4c(O)c(c(/C=N/N5CCN(C)CC5)c(O)c4c3C2=O)NC(=O)/C(C)=C\C=C\[C@H](C)[C@H](O)[C@@H](C)[C@@H](O)[C@@H](C)[C@H](OC(C)=O)[C@@H]1C [RIFAMPIN] | 0 | 11.1 | 15.4 | 0 |
| CCn1cc(C(=O)O)c(=O)c2cc(F)c(N3CCNCC3)cc21 [NORFLOXACIN] | 0 | 66.7 | 15.4 | 0 |
| CN[C@H](CC(C)C)C(=O)N[C@H]1C(=O)N[C@@H](CC(N)=O)C(=O)N[C@H]2C(=O)N[C@H]3C(=O)N[C@H](C(=O)N[C@H](C(=O)O)c4cc(O)cc(O)c4-c4cc3ccc4O)[C@H](O)c3ccc(c(Cl)c3)Oc3cc2cc(c3O[C@@H]2O[C@H](CO)[C@@H](O)[C@H](O)[C@H]2O[C@H]2C[C@](C)(N)[C@H](O)[C@H](C)O2)Oc2ccc(cc2Cl)[C@H]1O [VANCOMYCIN] | 0 | 0 | 0 | 0 |
| CN(C)[C@@H]1C(O)=C(C(N)=O)C(=O)[C@@]2(O)C(O)=C3C(=O)c4c(O)cccc4[C@@](C)(O)[C@H]3C[C@@H]12 [TETRACYCLINE] | 11.1 | 77.8 | 46.2 | 5 |
